High-throughput results (PubChem BioAssay)
C2C12 statin: suppressors of statin myotoxicity in C2C12 myotubes, primary screen, cell-based, single point, plate reader. C2C12 myotubes + simvastatin, ATP luminescence, 48 h; scaled: DMSO 0, geranylgeraniol control 100. rescue of ATP level, % at 7.49 µM. 330,000 compounds, 0.78% hits. AID 602340, 2012;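 active = mean ATP rescue above about 67%, or every replicate alone reaching that limit, limit read from the data, passing the limit was not always enough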;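 also: myotubes were challenged with 10 µM simvastatin during compound exposure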
CDK5 p35 inh: inhibitors of human CDK5/p35 kinase, primary screen, biochemical, single concentration | Cyclin-dependent kinase 5 (Homo sapiens) + Cyclin-dependent kinase 5 activator 1 (Homo … | Recombinant CDK5/p35, ADP-Glo luminescence, 60 min | inhibition, % at 10 µM | 330,000 compounds, 0.01% hits;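 active = highest replicate inhibition of at least 50% and at least 75% of replicates reaching 50%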;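 also: plate controls were DMSO neutral control for no effect and GW8510 at 10 µM for full effect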
CAL PDZ FP-1: CAL PDZ peptide-binding inhibitors, primary screen, biochemical, fluorescence polarization, Cer-tagged CAL PDZ, HTS. AID 504414, 2011. purified CAL PDZ, TMR-peptide fluorescence polarization, 1 h. 330,000 compounds, 0.02% hits. inhibition, % at 20 µM. Golgi-associated PDZ and coiled-coil motif-containing protein (Homo sapiens), Q9HD26;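 active = highest replicate inhibition of at least 40%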;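 also: plate controls were DMSO neutral control wells for no effect and unlabeled competitor peptide control wells for full effect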
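Control set: unlabelled peptide and DMSO controls / Material: purified CerCALP PDZ construct / Timing: 1 h incubation at room temperature before polarization reading / Doses: 20 µM, one dose / Detection: fluorescence polarization (mP)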
S100A4 inh HTS: inhibitors of S100A4-myosin IIA peptide binding, primary screen, biochemical, fluorescence polarization, TAMRA-MyoIIA peptide; Protein S100-A4 (Homo sapiens), P26447; inhibition, % at 10.7 µM; 360,000 compounds, 0.14% hits; AID 652163, 2013;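 active = mean inhibition of at least 70% across replicates, with every replicate also reaching that level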
Target sequence (P26447 whole entry, looked up): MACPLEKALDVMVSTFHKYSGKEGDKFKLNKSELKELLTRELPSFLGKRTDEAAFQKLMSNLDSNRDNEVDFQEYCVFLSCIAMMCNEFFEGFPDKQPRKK
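Test system: S100A4 monomer protein. Medium: HEPES buffer with Ca2+, pH 7.2. Reagent: fluorescent myosin IIA peptide, 5 nM. Compound dosing: single-point compound testing. Timing: 5 min between mix addition and reading. Benchmarks: DMSO neutral and TFP positive wells.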
dFosB act: activators of delta FosB homodimer, primary screen, biochemical, fluorescence polarization, TAMRA-CDK5 oligo, single point; activation, % at 25 µM; 340,000 compounds, 0.99% hits; purified delta FosB; percent of positive-control signal above neutral wells; AID 493131, 2011; Protein FosB (Mus musculus), P13346;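 active = mean activation above about 17%, with every replicate also reaching it, limit read from the data, passing the limit was not always enough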
Target sequence (P13346 whole entry, looked up): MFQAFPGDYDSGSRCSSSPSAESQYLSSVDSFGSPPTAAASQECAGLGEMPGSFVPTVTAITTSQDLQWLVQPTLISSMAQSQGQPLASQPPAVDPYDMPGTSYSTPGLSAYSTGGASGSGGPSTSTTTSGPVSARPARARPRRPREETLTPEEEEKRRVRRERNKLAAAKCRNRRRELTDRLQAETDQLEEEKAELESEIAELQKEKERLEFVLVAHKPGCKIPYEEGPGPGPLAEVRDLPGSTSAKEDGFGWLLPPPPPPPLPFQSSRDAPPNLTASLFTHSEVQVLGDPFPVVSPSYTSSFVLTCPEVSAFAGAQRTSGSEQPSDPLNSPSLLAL
CAL PDZ FP-2: untagged CAL PDZ binding inhibitors, primary screen, biochemical, fluorescence polarization, HTS; Golgi-associated PDZ and coiled-coil motif-containing protein (Homo sapiens), Q9HD26; purified CAL PDZ, TMR-peptide fluorescence polarization, 1 h; inhibition, % at 24.9 µM; 300,000 compounds, 0.92% hits;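 active = mean inhibition of at least 30% with at least half of replicates also reaching 30%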;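 also: 0% = DMSO neutral control and 100% = excess unlabeled competitor peptide PRC23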
* marks the source's active call; other numbers are inactive results; x = no result shown. Rows were chosen to be rich in hits. Some 2% of all compounds tested hit in one or more screens of this group.

SMILES | C2C12 statin | CDK5 p35 inh | CAL PDZ FP-1 | S100A4 inh HTS | dFosB act | CAL PDZ FP-2
CCOC(=O)c1c(C)[nH]c(C)c1C(=O)COC(=O)C1CC(=O)N(CCc2ccccc2)C1 (stereo unspecified) | 5 | 0 | 0 | -5 | 1 | 36*
C#CCOCCOCCOCCNc1nc(N2CCN(C(=O)CCCCCCCCCCNC(=O)Cn3cc(C[C@@H](C)O)nn3)CC2)nc(N2CCN(C(=O)CCCCCCCCCCNC(=O)[C@@H]([C@H](C)O)n3cc(C)nn3)CC2)n1 | 106* | -5 | -2 | x | -2 | -9
CCC/C=N/NC(=O)c1cccc(Br)c1 | -6 | 1 | -1 | -13 | 0 | 86*
Cc1ccc(C(C(=O)NC2CCCC2)N(C(=O)Cc2cccs2)c2ccc3c(c2)OCCO3)cc1 (stereo unspecified) | 106* | -2 | -1 | -4 | 0 | -4
Cc1cc(CN2CCC(N3CCC(C(=O)NC4CC4)CC3)CC2)cc(C)c1O | -3 | 0 | -1 | 3 | 0 | -1
O=c1[nH]c2ccc(NC(=S)Nc3ccc(Cl)cc3Cl)cc2[nH]1 | 139* | -2 | x | x | -2 | -3
Cc1cc(C)nc(NCC(O)COc2ccccc2C)n1 (stereo unspecified) | -18 | -1 | 0 | x | -4 | -1
COc1ccccc1NC(=O)c1cccc(N2C(=O)C3C4C=CC(C4)C3C2=O)c1 (stereo unspecified) | 22 | 1 | -1 | -1 | -4 | 50*
COc1cc(-c2noc(CCCC(=O)Nc3cccnc3)n2)cc(OC)c1OC | x | -1 | -1 | -9 | 3 | 69*
ONC(=Nc1ccccc1)C(=Nc1ccccc1)NO | 86* | 2 | 0 | x | -2 | -2
O=C(CSc1ccc(-c2cccnc2)nn1)Nc1ccccc1F | -7 | -1 | 1 | -4 | -12 | -1
Cc1nn(CC(=O)Nc2ccc3c(c2)nc2n3CCN(C3CCCCC3)C2)c(=O)c2ccccc12 | -1 | 0 | 0 | -4 | 27* | -3
NS(=O)(=O)c1cccc(NC(=O)CSc2nnc(-c3ccncc3)n2C2CC2)c1 | 4 | 1 | -2 | 0 | -5 | -2
O=C(Nc1ccc(N2CCOCC2)c(Cl)c1)c1cccnc1 | 92* | 2 | -1 | x | 3 | x
COn1c(-c2ccccc2)nc2c1CCc1c-2no[n+]1[O-] | 89* | 0 | -1 | x | 5 | -2
Nc1nc(-c2ccco2)nn1C(=O)CCc1ccccc1 | 113* | 0 | 0 | x | -8 | x
C/C(=N/NS(=O)(=O)c1ccc(Br)cc1)c1ccc(NC(=O)c2ccc(C)o2)cc1 | 76* | 0 | 0 | x | 0 | x
O=C(CSc1nnc2scc(-c3ccccc3)n12)c1ccc2c(c1)OCCO2 | 5 | -1 | -1 | 5 | -12 | x
Cc1ccc(CSc2ccc(S(=O)(=O)N3CCCC3)cn2)cc1 | 14 | 1 | -1 | 10 | -4 | 71*
COC(=O)C1(C(=O)OC)C[C@H](c2ccc(OC)cc2)N(Cc2ccccc2OC)[C@@H]1c1ccc(OC)cc1 | x | x | x | 14 | x | x
CC[C@]12c3[nH]c4cc(CCC(=O)N(C)C)ccc4c3CCN1C(=O)[C@@H](CC(=O)NCCCOC)C[C@@H]2C(=O)N1CCN(C(=O)C2CC2)CC1 | -4 | 1 | 0 | 3 | 1 | 32*
CCCN1C(=S)SC(C)(C)C1/[N+]([O-])=C/c1cccnc1 (stereo unspecified) | -4 | 1 | -1 | x | -4 | 2
COc1ccccc1NC(=O)N1CC(=O)N2[C@H](CO)[C@@H](c3ccc(-c4ccc(F)cc4)cc3)[C@@H]2C1 | x | x | x | 25 | x | x
O=C(c1ccc([N+](=O)[O-])o1)N1CCN(c2nc3ccc(F)cc3s2)CC1 | 68* | -5 | -2 | 11 | -1 | -6
CCOC(=O)c1sc2nc(SCC(=O)NCc3ccco3)n(Cc3ccccc3)c(=O)c2c1C | x | 0 | -1 | x | -8 | -7
SMILES | C2C12 statin | CDK5 p35 inh | CAL PDZ FP-1 | S100A4 inh HTS | dFosB act | CAL PDZ FP-2
Fc1ccccc1-c1ccc(/C=N/Nc2nc3ccccc3[nH]2)o1 | x | 2 | -1 | -1 | 22* | 1
Cn1c(=O)[nH]c(=O)c2c1nc(Br)n2Cc1cccc(Br)c1 | -57 | 0 | 5 | -1 | 13 | -3
COc1ccc(Br)cc1CNc1ccc2[nH]c(=O)[nH]c2c1 | 0 | -1 | -1 | -4 | -3 | 67*
COc1ccc(CN=C2NN=C(c3ccc(Cl)cc3)CS2)cc1 | x | 0 | -1 | -4 | -4 | 3
CCc1ccc(C(O)(CC(C)C)C(CN2CCOCC2)c2ccccc2)cc1 (stereo unspecified) | 106* | 1 | 0 | -1 | -8 | 1
Cc1ccc(/C=C\c2nccc3c2[nH]c2ccccc23)cc1 | -27 | 0 | 0 | -3 | 42* | -5
CCC(CC)c1nnc(NC(=O)CCS(=O)(=O)Cc2ccccc2)s1 | 6 | 1 | -1 | -1 | -15 | 41*
CCN(CC)S(=O)(=O)c1cccc(NC(=O)/C=C/c2cccc([N+](=O)[O-])c2)c1 | x | -1 | 0 | -1 | -5 | -5
COc1cc2c(cc1OC)C(CC(=O)O)N(C(=O)CC1CCCC1)CC2 (stereo unspecified) | 5 | 1 | -2 | -7 | -1 | -16
COc1ccc(NC(=O)Cn2nnc(C(=O)NCc3ccccc3)c2N)cc1Cl | -47 | 0 | 1 | x | 14 | -6
CCC(=O)N1C[C@H](C)[C@@H](OC)CN(C)C(=O)c2ccc(NC(=O)Nc3ccccc3)cc2OC[C@H]1C | -7 | x | x | 124* | x | x
O=C(Nc1ccc(Nc2ccccc2)cc1)c1cccc(F)c1 | -35 | 0 | 0 | -3 | -6 | 1
CCOc1ccc(Nc2cc(C)c3ccccc3n2)cc1 | -12 | 1 | 0 | -1 | -4 | -1
C/C(=N\OC(=O)c1cccc(C)c1)c1sc(-c2ccccc2)nc1C | -4 | 4 | -9 | x | -7 | 2
COc1ccc2ccccc2c1CN1CCN(Cc2ccccc2)CC1 | 24 | -1 | -1 | x | -1 | 2
COc1ccc(CNC(=O)C2CCC(CNc3c(N4CCCCC4)c(=O)c3=O)CC2)cc1 (stereo unspecified) | x | -2 | -1 | 7 | -5 | -1
O=C(O)c1ccc(NC(=S)NC(=O)c2ccc3ccccc3c2)cc1 | 2 | 0 | -3 | -1 | 1 | -5
Nc1nc(SCc2ccc(Cl)cc2)[nH]c(=O)c1-c1ccccc1 | 16 | 0 | -2 | x | -10 | -5
COc1ccc(OC)c(C(=O)Cn2nnc(-c3ccc(N4CCOCC4)cc3)n2)c1 | -37 | 1 | 0 | -1 | -1 | 6
